Most compounds without a hit are left out; they make up all but 3.7% or so of the library.
KCC2 mod: KCC2 (human) Cl- transport modulation; KCC2 cells, thallium flux FluoZin-2 fluorescence; B-score of Tl+ flux slope (higher = more flux/activation; lower = inhibition) at 10 µM; 190,000 compounds, 2.2% hits; AID 1456;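 active means thallium flux slope and its plate-corrected score both differing from the plate sample mean at a set confidence after two filtering rounds, in either direction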;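 further: slope of fluorescence scaled to starting intensity during 10 to 20 s after thallium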
ROMK primary: modulates human ROMK potassium channel activity; P48048; Tet-inducible ROMK, thallium flux fluorescence; actives lie on both sides; B-score at 10 µM; 130,000 compounds, 2% hits;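 active means signal ratio slope over the read window, or its plate-corrected B-score, at least 3 SD from the plate mean, either direction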;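 further: B-score of the F/F0 ratio slope over 7 to 12 s after thallium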
Target sequence (P48048 whole entry, looked up): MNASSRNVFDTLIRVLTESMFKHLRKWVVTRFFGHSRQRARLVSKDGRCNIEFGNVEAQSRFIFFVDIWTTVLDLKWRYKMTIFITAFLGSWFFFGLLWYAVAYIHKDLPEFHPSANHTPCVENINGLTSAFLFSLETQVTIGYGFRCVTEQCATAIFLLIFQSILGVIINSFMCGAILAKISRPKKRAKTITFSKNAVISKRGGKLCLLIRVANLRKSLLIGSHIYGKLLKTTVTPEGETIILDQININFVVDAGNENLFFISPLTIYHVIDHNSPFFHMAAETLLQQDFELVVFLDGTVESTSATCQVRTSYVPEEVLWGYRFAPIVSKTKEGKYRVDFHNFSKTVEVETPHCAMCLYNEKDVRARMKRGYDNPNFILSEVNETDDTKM
b-catenin transl: modulators of beta-catenin nuclear translocation; HeLa beta-catenin nuclear translocation, immunofluorescence imaging; nuclear translocation activity, % at 5 µM; 190,000 compounds, 0.3% hits;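 active means nuclear translocation activity above 50% at 5 µM, with a well cell count of 50 or more; inconclusive means wells under 50 cells across six images, flagged as toxic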;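 further: per-cell ratio of nuclear to cytoplasmic median beta-catenin stain intensity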
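Test system: HeLa cells, endogenous beta-catenin; Compound: single 5 µM dose plus 0.02–20 µM confirmation series; Times: compound exposure 24 h at 37°C; Signal: fluorescence imaging of beta-catenin antibody stain plus DAPI; Read-out: % activation, nuclear-to-cytoplasmic median beta-catenin signal ratio per cell.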
DTT redox prof: compounds producing H2O2 with reducing agent – biochemical, NIH compound library profiling, artefact control for MLSCN library redox annotation, primary screen; activation, % at 10 µM; 200,000 compounds, 0.03% hits; DTT-dependent redox cycling H2O2, phenol red/HRP absorbance; 100% = 100 µM peroxide control, 0% = buffer;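 active means activation of at least 50% relative to the plate's high and low controls in the primary single-dose screen; inactive means activation below 50%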;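 further: compound incubated with DTT at 0.8 mM final as the reducing agent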
MT stabilizer: microtubule stabilizers in HeLa cells. HeLa tubulin immunostaining HCS, 24 h; share of cells brighter than vehicle mean+2SD. % tubulin-high responders, % at 10 µM. 200,000 compounds, 0.83% hits. AID 2205;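 active means plate Z-score above 3 for both tubulin-high and condensed-nucleus cell shares, with cell loss under 80%, at 10 µM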;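 further: anti alpha tubulin signal scored within the nucleus-defined area of each cell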
ROMK hit retest: retested hit modulating human ROMK potassium channel | shares compounds with ROMK primary | ROMK thallium flux, fluorescence ratio; stronger effect = lower value | normalized thallium flux (F/F0 slope) at 10 µM | 3,000 compounds, 54% hits | AID 1917;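 active means Flux at 10 µM at least 3 SD below or above vehicle control mean in one or both replicates; inconclusive means no clear call, values can overlap the other calls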
Large screens that a line does not name were inactive (follow-up assays come after a bar, where shown).

O=C(CCN1C(=O)c2cccnc2C1=O)NC1CCCCCC1	none (no result: KCC2 mod, ROMK primary)
Cc1cccc2sc(NC(=O)CCn3cccc3)nc12	none
CC(=O)c1cccc(NC(=O)C2C3C=CC(C3=C(c3ccccc3)c3ccccc3)C2C(=O)O)c1 (stereo not drawn)	none
CC(=O)c1sc(NC(=O)c2cc(=O)c3ccccc3o2)nc1C	ROMK primary 2.9 | ROMK hit retest inactive
Cc1nc2ncccn2c1-c1csc(Nc2ccc(N(C)C)cc2)n1	ROMK primary 7.2 | ROMK hit retest inactive
Cc1cc(Cl)ccc1OCC(=O)NN1C(=O)C2C3C=CC(C3)C2C1=O (stereo not drawn)	none
O=C(CCN1C(=O)C2C3C=CC(C3)C2C1=O)N1CCN(c2ccc([N+](=O)[O-])cc2)CC1 (stereo not drawn)	none | ROMK hit retest inactive
Cc1cc(NC(=O)Nc2cccc(C)c2C)no1	none
O=C(COC(=O)c1ccc(Cl)nc1)Nc1ccccc1OC(F)F	none
O=C(Oc1ccc(Nc2ncnc3ccccc23)cc1)c1cccnc1	ROMK primary -2.9 | ROMK hit retest 0.065
Cc1ccc(C(C[N+](=O)[O-])n2nc(C)cc2C)cc1 (stereo not drawn)	none | ROMK hit retest 0.059
CC1=NN(c2ccccc2)C(=O)/C1=C\C=C1\N(C)c2ccccc2C1(C)C	none (no result: ROMK primary) | ROMK hit retest 0.063
N#C/C(=C\c1cccnc1)C(=O)Nc1cccc2ccccc12	ROMK primary -2.4 | ROMK hit retest 0.046
Cc1ccnc(NS(=O)(=O)c2ccc(NC(=O)CN3C(=O)CCC3=O)cc2)n1	ROMK primary 2.6 | ROMK hit retest inactive
CC1CCCCC1NC1=NCCCS1 (stereo not drawn)	none
CCOc1ccc(C(=O)Nc2ccc3c(c2)OCCO3)cc1[N+](=O)[O-]	ROMK primary -3.3 (no result: b-catenin transl) | ROMK hit retest inactive
O=C(CN(CCc1ccccc1)S(=O)(=O)c1ccc(Br)cc1)N/N=C/c1ccccc1C(=O)O	none
COCCNC(=O)/C(C#N)=C/c1cccc(/C=C(\C#N)C(=O)NCCOC)c1	none (no result: ROMK primary, b-catenin transl) | ROMK hit retest 0.037
CC1=NN(c2ccccc2)C(=O)/C1=C\C=C1/N(C)c2ccccc2C1(C)C	none (no result: ROMK primary) | ROMK hit retest inactive
CC1CCN(C(=O)c2ccc(S(=O)(=O)N(C)C)cc2)C(C)C1 (stereo not drawn)	ROMK primary 3 (no result: KCC2 mod, b-catenin transl) | ROMK hit retest inactive
O=[N+]([O-])c1cc(S(=O)(=O)N2CCCCCC2)ccc1F	none (no result: ROMK primary) | ROMK hit retest 0.054
CN(Cc1ccccc1)c1ccc(N2C(=O)CCCC2=O)cc1[N+](=O)[O-]	none
COc1cccc(C(=O)NCC(=O)OCc2ccc(F)cc2Cl)c1	none
COc1ccc(CNC(=O)c2csc(Cc3ccccc3)n2)cc1	none (no result: KCC2 mod, ROMK primary) | ROMK hit retest inactive
COc1ccccc1CCNCc1ccc(OC)c(OCc2ccccc2)c1	none (no result: ROMK primary) | ROMK hit retest 0.065
Cc1cccc(OCCCN2CCCCCC2)c1	ROMK primary 3.2 (no result: b-catenin transl) | ROMK hit retest inactive
CC1(C)N=C(N)N=C(N)N1c1ccc(OCCCOc2ccccc2)c(Cl)c1	ROMK primary -3.1 (no result: DTT redox prof, MT stabilizer) | ROMK hit retest 0.06
OC(CNCC1(N2CCCCC2)CCCCC1)COc1ccc(Cl)cc1Cl (stereo not drawn)	ROMK primary -3.9 | ROMK hit retest 0.053
CN(Cc1cn(-c2ccccc2)nc1-c1ccc2c(c1)OCO2)Cc1nccn1C	none
CSc1nc2ccc(S(=O)(=O)N3CCCCC3)cc2s1	none (no result: KCC2 mod)
COc1ccc(NC(=O)c2csc(Cc3ccccc3)n2)cc1	none (no result: KCC2 mod)
COc1cc(/C=C(\C#N)C(=O)Nc2ccccc2C(=O)O)cc(Cl)c1OC	ROMK primary -4.6 | ROMK hit retest 0.057
O=C(c1ccco1)N1CCN(Cc2nc(-c3cccs3)no2)CC1	none (no result: KCC2 mod)
Cc1ccc(NC(=O)c2cccs2)cc1	none (no result: ROMK primary, b-catenin transl)
N#C/C(=C\c1cccc([N+](=O)[O-])c1)C(=O)NCc1cccnc1	none (no result: ROMK primary) | ROMK hit retest 0.022
CC(NS(=O)(=O)c1cccc(Cl)c1)C(=O)N(C)C1CCN(C)CC1 (stereo not drawn)	none
Cc1cc(/C=C2\Sc3ccccc3N2C)cc(C)[n+]1CC1CCCO1 (stereo not drawn)	ROMK primary -4.8 | ROMK hit retest 0.028
Cc1cc(NC(=O)CSCC(=O)N(c2cccc(Cl)c2)C(C(=O)NC2CCCCC2)c2ccc(O)c(O)c2)no1 (stereo not drawn)	ROMK primary -4.8 | ROMK hit retest 0.056
CNC(=O)CSc1nc2[nH]ncc2c(=O)[nH]1	none
CCn1c2ccccc2c2cc(NC(=O)c3ccc(C)c([N+](=O)[O-])c3)ccc21	none
COc1cc(OC)cc(C(=O)NCC(=O)OCC(=O)N2CC(C)CC(C)C2)c1 (stereo not drawn)	none
CC(C)n1cc(/C=C2/NC(=O)N(c3cccc(Cl)c3)C2=O)c2ccccc21	none
O=C1c2cccc3c([N+](=O)[O-])ccc(c23)C(=O)N1c1ccc(Cl)cn1	ROMK primary -3.7 (no result: KCC2 mod) | ROMK hit retest 0.048
CNS(=O)(=O)c1cccc(C(=O)OCC(=O)N(Cc2ccccc2)C(C)(C)C)c1	none
Cc1nc2scc(-c3ccc(C(C)C)cc3)c2c(=O)n1N	none
O=C(COc1ncnc2scc(-c3ccc(Cl)cc3)c12)NCc1ccco1	none (no result: ROMK primary) | ROMK hit retest 0.061
CCS(=O)(=O)N1CCC(C(=O)NCc2ccc(OC)cc2)CC1	none
CCC1CCCCN1Cc1nc(Cc2ccccc2Cl)no1 (stereo not drawn)	none (no result: ROMK primary, DTT redox prof, MT stabilizer)
Cc1cccc(NS(=O)(=O)c2cnc(Cl)c(Br)c2)n1	none (no result: ROMK primary)
COc1ccc(C(=O)OCCNC(=O)c2c(Cl)nc3ccccn23)cc1	none (no result: ROMK primary) | ROMK hit retest 0.059
c1ccc2c(-c3ccncc3)c[nH]c2c1	ROMK primary 4 (no result: KCC2 mod) | ROMK hit retest inactive
Cc1nc2ccc(NC(=O)c3ccc(S(=O)(=O)N4CCOCC4)cc3)cc2s1	ROMK primary 3.2 (no result: KCC2 mod) | ROMK hit retest inactive
Cc1ccc(N2C(=O)[C@@H]3C(c4cccnc4)=NO[C@@H]3C2=O)cc1	none (no result: ROMK primary, DTT redox prof, MT stabilizer) | ROMK hit retest inactive
Nc1ccc(C(=O)Nc2cccc(N)c2)cc1	none (no result: ROMK primary, DTT redox prof, MT stabilizer)
CCCNc1nc(Cl)nc(NC(C)(C)C)n1	ROMK primary -3.8 | ROMK hit retest 0.053
COC(=O)CSc1nnc(-c2ccc(NS(=O)(=O)c3ccccc3)cc2)o1	ROMK primary -3.5 | ROMK hit retest 0.056
C=C(C)C1CC=C(C)/C(=N/NC(=O)c2ccc(NC(=O)c3cccc(C)c3)cc2)C1 (stereo not drawn)	none (no result: ROMK primary, b-catenin transl)
COC(=O)C1=C(C(=O)OC)[C@@H]2N(Cc3ccccc3)c3ccccc3[C@@]23C[C@@H](C(=O)OC)N(C(=O)CC(C)C)C3=N1	none (no result: ROMK primary, DTT redox prof, MT stabilizer) | ROMK hit retest inconclusive
